According to ChEMBL document CHEMBL2176936, “Identification of a 4-(hydroxymethyl)diarylhydantoin as a selective androgen receptor modulator” (J Med Chem, 2012):

What was measured:
Rattus norvegicus [1] = test: Androgenic activity in ORX rat model assessed as weight of ventral prostate at 10 mg/kg/day, po administered for 4 days; type: functional, Prostate gland
How it was run: (§1)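 Hershberger-type model in castrated immature male rats: left untreated one week after castration, then dosed four days (test compounds oral; testosterone propionate sc). Levator ani and ventral prostate weights normalised to body weight; activity % = (W/BW treated − W/BW ORX)/(W/BW sham − W/BW ORX) × 100. A50 = dose giving 50% activity on the tissue.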

Rattus norvegicus [2] = test: Anabolic activity in ORX rat model assessed as weight of levator ani muscle at 10 mg/kg/day, po administered for 4 days; type: functional; how it was run: as §1
[3] = Oral bioavailability in rat at 10 mg/kg and 3 mg/kg, iv; type: ADME, organism-based; details: in vivo
How it was run: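 Absolute oral bioavailability in rats: single oral dose 10 mg/kg in EtOH/PEG400/H₂O (1/79/20, v/v/v) compared with single iv dose 3 mg/kg in DMSO/PEG400/H₂O (1/65/34, v/v/v).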

Rattus norvegicus [4] = test: Androgenic activity in ORX rat model assessed as weight of ventral prostate at 30 mg/kg/day, po administered for 4 days; type: functional, Prostate gland; how it was run: as §1
Rattus norvegicus [5] = test: Anabolic activity in ORX rat model assessed as weight of levator ani muscle at 30 mg/kg/day, po administered for 4 days; type: functional; how it was run: as §1
[6] = Oral bioavailability in Sprague-Dawley rat at 10 mg/kg; type: ADME, organism-based; details: in vivo
How it was run: (§2)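 Male Sprague-Dawley rats, single dose: iv 3 mg/kg in DMSO/PEG200/H₂O (1/79/20, v/v/v), or oral 10 mg/kg in EtOH/PEG200/H₂O (1/79/20, v/v/v). Two groups of three rats; N = 2 rats for one arm. CL, T1/2, Vdss, AUC(0−∞) and F derived.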

[7] = AUC (0 to infinity) in Sprague-Dawley rat at 10 mg/kg, po; type: ADME, organism-based; design: time infinity, dose 10 mg/kg, route oral; details: plasma
[8] = AUC (0 to infinity) in Sprague-Dawley rat at 3 mg/kg, iv; type: ADME, organism-based; design: dose 3 mg/kg, route intravenous, time infinity; details: plasma
Rattus norvegicus [9] = test: […] activity in ORX rat model assessed as activity on ventral prostate at 30 mg/kg/day, po administered for 4 days; type: functional, Prostate gland; how it was run: as §1
[10] = Volume of distribution at steady state in Sprague-Dawley rat at 3 mg/kg, iv; type: ADME, organism-based; design: dose 3 mg/kg, route intravenous; details: in vivo, read-out: Vdss; how it was run: as §2
Rattus norvegicus [11] = test: Anabolic activity in ORX rat model assessed as increase in levator ani muscle weight at 10 mg/kg/day, po administered for 3 months relative to sham-treated control; type: functional
How it was run: (§3)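 Rats castrated at seven weeks of age, then given compound orally for three months in a prophylactic setting at 10 mg/kg/day. Levator ani and prostate weights normalised with sham-operated rats set to 100% and ORX rats set to 0%.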

Rattus norvegicus [12] = test: Anabolic activity in ORX rat model assessed as dose required for 50% activity on levator ani muscle po administered for 4 days; type: functional; how it was run: as §1
[13] = Clearance in Sprague-Dawley rat at 3 mg/kg, iv; type: ADME, organism-based; design: dose 3 mg/kg, route intravenous; details: in vivo; how it was run: as §2
Rattus norvegicus [14] = test: […] activity in ORX rat model assessed as increase in prostate weight at 10 mg/kg/day, po administered for 3 months relative to sham-treated control; type: functional, Prostate gland; how it was run: as §3
[15] = Half life in Sprague-Dawley rat at 3 mg/kg, iv; type: ADME, organism-based; design: dose 3 mg/kg, route intravenous; details: in vivo; how it was run: as §2
[16] = Half life in Sprague-Dawley rat at 10 mg/kg, po; type: ADME, organism-based; design: dose 10 mg/kg, route oral; details: in vivo; how it was run: as §2
Rattus norvegicus [17] = test: Androgenic activity in ORX rat model assessed as dose required for 50% activity on ventral prostate po administered for 4 days; type: functional, Prostate gland; how it was run: as §1
Rattus norvegicus [18] = test: Androgenic activity in ORX rat model assessed as weight of ventral prostate at 1 mg/kg/day, sc administered for 4 days; type: functional, Prostate gland; details: route subcutaneous; how it was run: as §1
Rattus norvegicus [19] = test: Anabolic activity in ORX rat model assessed as weight of levator ani muscle at 1 mg/kg/day, sc administered for 4 days; type: functional; details: route subcutaneous; how it was run: as §1
[20] = Oral bioavailability in monkey; type: ADME, organism-based, Macaca mulatta; details: rhesus monkey, in vivo

With `CCN1C(=O)N(c2ccc(C#N)c(C(F)(F)F)c2)C(=O)C1(CO)c1ccccc1` (racemic) as the compound, how does the Activity (Rattus norvegicus [1]) read?
The Activity was 59%.

And the Activity (Rattus norvegicus [2])?
Its Activity is 112%.

What about the bioavailability [3] of the same compound?
Its bioavailability is 76%.

With `CN1C(=O)N(c2ccc(C#N)c(C(F)(F)F)c2)C(=O)C1(C)c1ccc2[nH]ccc2c1` (racemic) as the compound, how does the bioavailability [3] read?
The bioavailability was 19%.

With `CN1C(=O)N(c2ccc(C#N)c(C(F)(F)F)c2)C(=O)C1(CO)c1ccc(C#N)cc1` (racemic) as the compound, how does the Activity (Rattus norvegicus [1]) read?
The Activity was 11%.

And the Activity (Rattus norvegicus [2])?
Its Activity is 12%.

Which results are given for `CN1C(=O)N(c2ccc(C#N)c(C(F)(F)F)c2)C(=O)C1(CO)c1ccc(Cl)cc1` (racemic)?
Activity (Rattus norvegicus [1]): 0%; Activity (Rattus norvegicus [2]): 35%; bioavailability [3]: 99%

With `CN1C(=O)N(c2ccc(Cl)c(Cl)c2)C(=O)C1(CO)c1ccccc1` (racemic) as the compound, how does the Activity (Rattus norvegicus [1]) read?
The Activity was 23%.

What about the Activity (Rattus norvegicus [2]) of the same compound?
The Activity was 96%.

Which Activity (Rattus norvegicus [4]) does the source give for `CN1C(=O)N(c2ccc(C#N)c(C(F)(F)F)c2)C(=O)C1(CO)c1ccccc1` (racemic) here?
Its Activity is 14%.

And the Activity (Rattus norvegicus [1])?
The Activity was 13%.

And the bioavailability [3]?
The bioavailability was 63%.

What about the Activity (Rattus norvegicus [5]) of the same compound?
The Activity was 96%.

For `CN1C(=O)N(c2ccc(C#N)c(C(F)(F)F)c2)C(=O)[C@@]1(CO)c1ccccc1` [GLPG0492], which bioavailability [6] is on record?
Its bioavailability is 56%.

What about the AUC(0-inf) [7] of the same compound?
The AUC(0-inf) was 4680 ng·h/mL.

What about the Activity (Rattus norvegicus [4]) of the same compound?
Its Activity is 26%.

And the AUC(0-inf) [8]?
The AUC(0-inf) was 2360 ng·h/mL.

And the Activity (Rattus norvegicus [1])?
The Activity was 24%.

And the “%max” value (Rattus norvegicus [9])?
The value was 30%.

And the Vd [10]?
The Vd was 2.5 L/kg.

And the Activity (Rattus norvegicus [2])?
Its Activity is 101%.

What about the Activity (Rattus norvegicus [11]) of the same compound?
Its Activity is 117%.

And the Activity (Rattus norvegicus [12])?
The Activity was 0.75 mg/kg/day.

What about the bioavailability [3] of the same compound?
The bioavailability was 56%.

What about the clearance [13] of the same compound?
The clearance was 21.7 mL/min/kg.

And the Activity (Rattus norvegicus [14])?
Its Activity is 25%.

What about the Activity (Rattus norvegicus [5]) of the same compound?
The Activity was 106%.

And the half-life [15]?
Its half-life is 1.5 h.

What about the half-life [16] of the same compound?
Its half-life is 2.2 h.

Which Activity (Rattus norvegicus [4]) does the source give for `CN1C(=O)N(c2ccc(C#N)c(C(F)(F)F)c2)C(=O)C1(C)c1ccc(O)cc1` (racemic) here?
The Activity was 16%.

And the Activity (Rattus norvegicus [1])?
Its Activity is 8%.

And the Activity (Rattus norvegicus [2])?
The Activity was 68%.

What about the bioavailability [3] of the same compound?
The bioavailability was 1.5%.

What about the Activity (Rattus norvegicus [5]) of the same compound?
The Activity was 89%.

Which bioavailability [3] does the source give for `CN1C(=O)N(c2ccc(C#N)c(C(F)(F)F)c2)C(=O)C1(CO)c1ccc(F)cc1` (racemic) here?
Its bioavailability is 87%.

Which Activity (Rattus norvegicus [1]) does the source give for `C#CCN1C(=O)N(c2ccc(C#N)c(C(F)(F)F)c2)C(=O)C1(CO)c1ccccc1` (racemic) here?
The Activity was 43%.

And the Activity (Rattus norvegicus [2])?
The Activity was 96%.

For `CN1C(=O)N(c2ccc(C#N)c(C(F)(F)F)c2)C(=O)C1(CO)c1ccccc1Cl` (racemic), which Activity (Rattus norvegicus [1]) is on record?
Its Activity is 7%.

And the Activity (Rattus norvegicus [2])?
The Activity was 26%.

For `CN1C(=O)N(c2ccc(C#N)c(C(F)(F)F)c2)C(=O)C1(C)c1ccc2[nH]cnc2c1` (racemic), which bioavailability [3] is on record?
The bioavailability was 100%.

What does the source list for `COc1ccc(C2(CO)C(=O)N(c3ccc(C#N)c(C(F)(F)F)c3)C(=O)N2C)cc1` (racemic)?
Activity (Rattus norvegicus [4]): 95%; bioavailability [3]: 25%; Activity (Rattus norvegicus [5]): 130%

With `CCC(=O)O[C@H]1CC[C@H]2[C@@H]3CCC4=CC(=O)CC[C@]4(C)[C@H]3CC[C@]12C` [TESTOSTERONE PROPIONATE] as the compound, how does the Activity (Rattus norvegicus [17]) read?
The Activity was 0.2 mg/kg/day.

And the Activity (Rattus norvegicus [18])?
The Activity was 73%.

What about the Activity (Rattus norvegicus [12]) of the same compound?
Its Activity is 0.3 mg/kg/day.

What about the Activity (Rattus norvegicus [19]) of the same compound?
The Activity was 99%.

Which Activity (Rattus norvegicus [1]) does the source give for `CN1C(=O)N(c2ccc(C#N)c(C(F)(F)F)c2)C(=O)C1(CO)c1cccc(C#N)c1` (racemic) here?
The Activity was 26%.

And the Activity (Rattus norvegicus [2])?
The Activity was 84%.

With `CN1C(=O)N(c2ccc(C#N)c(C(F)(F)F)c2)C(=O)C1(CO)c1ccc(O)cc1` (racemic) as the compound, how does the Activity (Rattus norvegicus [4]) read?
Its Activity is 55%.

What about the bioavailability [3] of the same compound?
The bioavailability was 15%.

What about the Activity (Rattus norvegicus [5]) of the same compound?
Its Activity is 82%.

Which results are given for `CN1C(=O)N(c2ccc(C#N)c(C(F)(F)F)c2)C(=O)C1(CO)c1cccc(Cl)c1` (racemic)?
Activity (Rattus norvegicus [1]): 16%; Activity (Rattus norvegicus [2]): 66%

Which Activity (Rattus norvegicus [2]) does the source give for `CN1C(=O)N(c2ccc(C#N)c(C(F)(F)F)c2)C(=O)[C@]1(CO)c1ccccc1` here?
Its Activity is 101%.

Which Activity (Rattus norvegicus [1]) does the source give for `Cc1cccc(C2(CO)C(=O)N(c3ccc(C#N)c(C(F)(F)F)c3)C(=O)N2C)c1` (racemic) here?
Its Activity is 0%.

What about the Activity (Rattus norvegicus [2]) of the same compound?
The Activity was 24%.

What does the source list for `CN1C(=O)N(c2ccc(C#N)c(C(F)(F)F)c2)C(=O)[C@@]1(C)c1ccc(O)cc1`?
Activity (Rattus norvegicus [4]): 26%; Activity (Rattus norvegicus [1]): 12%; bioavailability [20]: < 9%; bioavailability [3]: < 9%; Activity (Rattus norvegicus [5]): 77%

What does the source list for `CC(C)N1C(=O)N(c2ccc(C#N)c(C(F)(F)F)c2)C(=O)C1(CO)c1ccccc1` (racemic)?
Activity (Rattus norvegicus [1]): 60%; Activity (Rattus norvegicus [2]): 109%
